Activity calls are given as the source filed them. The calls are words filed in the database; no cut-off is given here.
Key:
Rattus norvegicus [1] = assay: Percent reduction in blood pressure in spontaneously hypertensive rats (SHR) at peroral dose of 5 mg/kg was determined after 6 hr; assay type: functional; details: route oral
Outline: (§1)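 Single oral gavage dose of 5 mg/kg to groups of six spontaneously hypertensive rats, all with starting systolic pressure above 175 mmHg. Rats were warmed at 33 °C for 20–30 min before readings. Systolic pressure was taken by tail cuff with a variable capacitance transducer, predose and at 1, 2, 4 and 6 h. Percent reduction from predose is given. Saline-dosed controls (n = 10) were run.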

Rattus norvegicus [2] = assay: Percent reduction in blood pressure in spontaneously hypertensive rats (SHR) at peroral dose of 5 mg/kg was determined after 1 hr; assay type: functional; details: route oral; outline: as §1
[3] = biological target: T1, Adrenergic receptor alpha-1 (Rattus norvegicus, UniProt P15823+P23944+P43140); assay: Compound was tested for its binding affinity for alpha-1 adrenergic receptor site by displacement of [3H]prazosin at 0.15 nM concentration
T1 sequence (P15823 whole entry): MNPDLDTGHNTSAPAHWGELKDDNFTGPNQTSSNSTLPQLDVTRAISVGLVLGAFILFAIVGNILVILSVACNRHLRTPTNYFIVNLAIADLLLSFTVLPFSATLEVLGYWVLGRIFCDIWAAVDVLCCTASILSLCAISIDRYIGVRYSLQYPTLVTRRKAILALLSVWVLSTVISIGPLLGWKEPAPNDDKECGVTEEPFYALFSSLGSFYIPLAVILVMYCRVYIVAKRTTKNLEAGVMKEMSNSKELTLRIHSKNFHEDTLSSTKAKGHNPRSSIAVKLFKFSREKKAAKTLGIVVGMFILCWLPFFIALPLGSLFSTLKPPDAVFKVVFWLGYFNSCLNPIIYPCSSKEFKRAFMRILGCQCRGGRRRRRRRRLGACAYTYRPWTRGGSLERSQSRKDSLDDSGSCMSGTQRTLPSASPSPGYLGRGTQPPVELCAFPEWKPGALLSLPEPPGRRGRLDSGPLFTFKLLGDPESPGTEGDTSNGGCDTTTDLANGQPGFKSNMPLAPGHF
T1 sequence (P23944 whole entry): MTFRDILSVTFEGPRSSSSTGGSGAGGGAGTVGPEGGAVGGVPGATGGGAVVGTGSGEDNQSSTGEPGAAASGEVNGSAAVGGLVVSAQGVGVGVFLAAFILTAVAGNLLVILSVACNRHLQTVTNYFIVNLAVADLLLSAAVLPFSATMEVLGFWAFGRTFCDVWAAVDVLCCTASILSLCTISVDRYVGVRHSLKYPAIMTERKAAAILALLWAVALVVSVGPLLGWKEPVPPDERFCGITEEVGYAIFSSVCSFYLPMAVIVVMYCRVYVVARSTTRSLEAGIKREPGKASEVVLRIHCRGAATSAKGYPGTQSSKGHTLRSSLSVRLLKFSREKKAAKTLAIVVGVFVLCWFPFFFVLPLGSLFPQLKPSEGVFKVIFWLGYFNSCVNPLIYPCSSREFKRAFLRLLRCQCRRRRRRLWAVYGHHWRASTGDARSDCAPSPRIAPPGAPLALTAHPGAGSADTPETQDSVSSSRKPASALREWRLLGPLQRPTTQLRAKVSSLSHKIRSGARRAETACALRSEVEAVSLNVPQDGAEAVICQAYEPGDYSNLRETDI
T1 sequence (P43140 whole entry): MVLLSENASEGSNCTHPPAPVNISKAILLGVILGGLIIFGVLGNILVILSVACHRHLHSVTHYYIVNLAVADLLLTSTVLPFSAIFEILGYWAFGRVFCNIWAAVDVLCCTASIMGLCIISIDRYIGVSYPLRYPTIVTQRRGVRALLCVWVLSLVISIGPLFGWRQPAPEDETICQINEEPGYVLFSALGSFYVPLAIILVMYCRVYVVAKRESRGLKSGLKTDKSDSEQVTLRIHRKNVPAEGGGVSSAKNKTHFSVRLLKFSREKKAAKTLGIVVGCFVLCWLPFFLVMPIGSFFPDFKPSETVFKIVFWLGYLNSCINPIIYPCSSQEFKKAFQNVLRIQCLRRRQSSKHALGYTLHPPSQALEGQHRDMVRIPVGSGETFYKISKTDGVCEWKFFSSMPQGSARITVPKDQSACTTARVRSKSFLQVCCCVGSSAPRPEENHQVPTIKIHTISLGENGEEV

[4] = biological target: T2, Adrenergic receptor alpha-1 (Homo sapiens) (UniProt P35348+P25100+P35368); assay: Antagonist activity against post junctional alpha-1 adrenergic receptor was measured by Kerbs super fused rabbit pulmonary artery preparations labeled with [3H]- norepinephrine.; assay type: functional; details: Oryctolagus cuniculus; target entry is the homologue from another species
Outline: (§2)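 Rabbit pulmonary artery superfused in Krebs after [3H]-noradrenaline labelling, with transmural electrical stimulation (3 Hz, 0.05 h). Postjunctional response was read as contraction on an isometric transducer. Percent antagonism was plotted against compound concentration. EC40-post, the concentration giving 40% reduction of contractile response, was read from the graph. Values are averaged from two experiments, six for some.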

[5] = biological target: T3, Adrenergic receptor alpha-2 (Homo sapiens) (UniProt P08913+P18825+P18089); details: Oryctolagus cuniculus; Pulmonary artery
[6] = biological target: T2, Adrenergic receptor alpha-1 (Homo sapiens); assay: Antagonist activity against post junctional alpha-1 adrenergic receptor was measured by Kerbs super fused rabbit pulmonary artery preparations labeled with [3H]- norepinephrine; assay type: functional, tissue-based; details: Oryctolagus cuniculus, target entry is the homologue from another species; outline: as §2
[7] = biological target: T3, Adrenergic receptor alpha-2 (Homo sapiens); assay: Antagonist activity against prejunctional alpha-2 adrenergic receptor was measured by Kerbs super fused rabbit pulmonary artery preparations labeled with [3H]- norepinephrine; NA means no activity.; assay type: functional; details: Oryctolagus cuniculus; target entry is the homologue from another species
Outline: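 [3H]-noradrenaline-labelled rabbit pulmonary artery, Krebs-superfused and stimulated transmurally (3 Hz, 0.05 h). Prejunctional action was read as [3H] overflow by liquid scintillation counting and plotted against compound concentration. EC40-pre, the concentration producing a 40% increase in [3H] overflow, was read from the graph. Values are averaged from two experiments, six for some.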

[8] = biological target: T2, Adrenergic receptor alpha-1 (Homo sapiens); assay: Antagonist activity against post junctional Alpha-1 adrenergic receptor was measured by Kerbs super fused rabbit pulmonary artery preparations labeled with [3H]- norepinephrine.; assay type: functional, tissue-based; details: Oryctolagus cuniculus, target entry is the homologue from another species; outline: as §2
[9] = biological target: T1, Adrenergic receptor alpha-1; assay: Compound was tested for its binding affinity for alpha-1 adrenoceptor site by displacement of [3H]-prazosin at 0.15 nM concentration
[10] = biological target: T1, Adrenergic receptor alpha-1; assay: Compound was tested for its binding affinity for alpha-1 adrenergic receptor site by displacement of [3H]prazosin at 0.15 nM concentration; remark: listed apart in the source
[11] = biological target: T1, Adrenergic receptor alpha-1; assay: as above; remark: listed apart in the source

Row | Structure (SMILES) | Ki [3] [nM] | Reduction (Rattus norvegicus [1]) [%] | Reduction (Rattus norvegicus [2]) [%] | further results
1 | COc1cc2nc(N3CCN(C(=O)C4Oc5ccccc5OC4C)CC3)nc(N)c2cc1OC (cis isomer) [listing 1 of 2 here] |  |  |  | EC40 [4]: 27 nM; EC40 [5]: inactive
2 | COc1cc2nc(N3CCN(C(=O)C4COc5ccc(S(=O)(=O)N(C)C)cc5O4)CC3)nc(N)c2cc1OC (configuration not stated) | 6.5 | 8 | 10 | 
3 | COc1cc2nc(N3CCN(C(=O)C4COc5ccccc5O4)C(C)C3)nc(N)c2cc1OC (configuration not stated) | 6.5 | 13 | 18 | 
4 | COc1cc2nc(N3CCN(C(=O)C4COc5cccc(C(C)C)c5O4)CC3)nc(N)c2cc1OC (configuration not stated) | 6.7 | 3 | 6 | EC40 [6]: 130 nM; EC40 [5]: inactive
5 | COc1cc2nc(N3CCN(C(=O)C4COc5cccc(C)c5O4)CC3)nc(N)c2cc1OC (configuration not stated) | 3.7 | 22 | 16 | EC40 [4]: 26 nM; EC40 [5]: inactive
6 | COc1cc2nc(N3CCN(C(=O)C4COc5ccc(C(C)=O)cc5O4)CC3)nc(N)c2cc1OC (configuration not stated) | 3 | 24 | 19 | 
7 | COc1cc2nc(N3CCN(C(=O)C4COc5ccccc5O4)CC3)nc(N)c2cc1OC (stereo in doubt; 1) |  |  |  | EC40 [4]: 50 nM
8 | COc1ccc2c(c1)OCC(C(=O)N1CCN(c3nc(N)c4cc(OC)c(OC)cc4n3)CC1)O2 (configuration not stated) |  | 23 | 34 | EC40 [7]: inactive; EC40 [8]: 10 nM; Ki [9]: 5.6 nM
9 | COc1cc2nc(N3CCCN(C(=O)C4COc5ccccc5O4)CC3)nc(N)c2cc1OC (configuration not stated) | 1.6 | 12 | 22 | 
10 | COc1cc2nc(N3CCN(C(=O)C4COc5cc(C)c(C)cc5O4)CC3)nc(N)c2cc1OC (configuration not stated) | 7.8 | 20 | 14 | 
11 | COc1cc2nc(N3CCN(C(=O)C4COc5cc(Cl)ccc5O4)CC3)nc(N)c2cc1OC (configuration not stated) | 12.6 | 23 | 27 | 
12 | COc1cc2nc(N3CCN(C(=O)C4Oc5ccccc5OC4C)CC3)nc(N)c2cc1OC (trans isomer) [listing 2 of 2 here] |  |  |  | EC40 [4]: 13 nM; EC40 [5]: inactive
13 | COc1cc2nc(N3CCN(C(=O)C4(C)COc5ccccc5O4)CC3)nc(N)c2cc1OC (configuration not stated) |  | 9 | 8 | Ki [10]: 1.5 nM
14 | COc1cc2nc(N3CCN(C(=O)C4COc5cc(C(C)=O)ccc5O4)CC3)nc(N)c2cc1OC (configuration not stated) | 6.4 | 24 | 26 | 
15 | COc1cc2nc(N3CCN(C(=O)C4COc5cc(Cl)c(Cl)cc5O4)CC3)nc(N)c2cc1OC (configuration not stated) | 13.3 | 9 | 6 | 
16 | COc1cc2nc(N3CCN(C(=O)c4ccco4)CC3)nc(N)c2cc1OC [PRAZOSIN] |  | 29 | 33 | EC40 [4]: 4.5 nM
17 | COc1cc2nc(N3CCN(C(=O)C4COc5ccccc5O4)CC3)nc(N)c2cc1OC (single isomer, unassigned; (+)) |  |  |  | EC40 [4]: 7 nM
18 | COc1cc2nc(N3CCN(C(=O)C4COc5cccc(OC)c5O4)CC3)nc(N)c2cc1OC (configuration not stated) |  | 13 | 14 | Ki [11]: 2.4 nM
19 | COc1cc2nc(N3CCN(C(=O)C4COc5ccccc5O4)CC3)nc(N)c2cc1OC (single isomer, unassigned; (-)) |  |  |  | EC40 [4]: 40 nM

The next lines start with results.

Row | Ki [3] [nM] | Structure (SMILES) | Reduction (Rattus norvegicus [1]) [%] | Reduction (Rattus norvegicus [2]) [%] | further results
20 | 2.1 | COc1cc2nc(N3CCN(C(=O)C4Oc5ccccc5OC4C)CC3)nc(N)c2cc1OC (trans isomer) [listing 1 of 2 here] |  |  | Reduction (Rattus norvegicus [1]; 5 mg/kg): 21%; Reduction (Rattus norvegicus [2]; 5 mg/kg): 21%
21 | 2.2 | COc1cc2nc(N3CCN(C(=O)C4COc5ccccc5O4)CC3)nc(N)c2cc1OC (single isomer, unassigned; (-)) [DOXAZOSIN] |  |  | Reduction (Rattus norvegicus [2]; 5 mg/kg): 12%
22 | 1.1 | COc1cc2nc(N3CCN(C(=O)C4COc5ccccc5O4)CC3)nc(N)c2cc1OC (stereo in doubt; 1) [DOXAZOSIN] |  |  | Reduction (Rattus norvegicus [1]; 5 mg/kg): 27%; Reduction (Rattus norvegicus [2]; 5 mg/kg): 23%
23 | 0.7 | COc1cc2nc(N3CCN(C(=O)C4Oc5ccccc5OC4C)CC3)nc(N)c2cc1OC (cis isomer) [listing 2 of 2 here] |  |  | Reduction (Rattus norvegicus [1]; 5 mg/kg): 25%; Reduction (Rattus norvegicus [2]; 5 mg/kg): 23%
24 | 3.8 | COc1cc2nc(N3CCN(C(=O)C4CCOc5ccccc5O4)CC3)nc(N)c2cc1OC (configuration not stated) | 16 | 21 | 
25 | 2.6 | COc1cc2nc(N3CCN(C(=O)C4COc5ccccc5O4)CC3)nc(N)c2cc1OC (single isomer, unassigned; (+)) [DOXAZOSIN] |  |  | Reduction (Rattus norvegicus [1]; 5 mg/kg): 24%; Reduction (Rattus norvegicus [2]; 5 mg/kg): 27%

From ChEMBL document CHEMBL1123593, “2,4-diamino-6,7-dimethoxyquinazolines. 1. 2-[4-(1,4-benzodioxan-2-ylcarbonyl)piperazin-1-yl] derivatives as alpha 1-adrenoceptor antagonists and antihypertensive agents” (J Med Chem, 1987)
